This is an account of results in PubChem BioAssay.

Assay [1] addresses Pantothenate synthetase (Mycobacterium tuberculosis (strain ATCC 25618 / H37Rv)) (UniProt P9WIL5). In words: Recombinant Mtb pantothenate synthetase (PanC) inhibitors, coupled enzyme, confirmatory (AID 375; call rule not given here;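 also: 0% = full reaction with vehicle and 100% = no enzyme background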). The conditions noted are these: coupled enzyme assay; at 10 µM, stronger effect = higher value.
Assay [2] is described as follows: SK-BR-3 cell growth inhibitors, pilot screen, 24 h, human (AID 572;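 active = viability at or below 10% of carrier control in both of two separate runs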;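 also: compound exposure lasted between 18 and 24 h rather than exactly 24 h; 100% = carrier-treated control wells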). As to conditions: SK-BR-3 viability, CellTiter-Glo luminescence, at 10 µM, stronger effect = lower value.
Assay [3] can be described thus: growth inhibitors of H69AR lung tumor, primary screen, human, duplicate replicates (AID 580;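 active = viability at or under a set limit in both replicates, limit being median viability minus 3 SD, cut at about 48% in these data, passing the limit was not always enough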;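 also: 100% = mean luminescence of untreated wells and 0% = no signal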). As to conditions: H69AR lung tumor cells viability, ATP luminescence, 72 h; at 10 µM; stronger effect = lower value.
The nature of assay [4]: reversal of MRP1-mediated doxorubicin resistance, pilot screen, H69AR cells, doxorubicin co-treatment (AID 601;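 active = viability loss from added drug above about 55%, and viability with drug at most 40%, in both replicates, limit read from the data, passing the limit was not always enough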). As to conditions: CellTiter-Glo, 72 h, at 10 µM; for differential viability (reversal): stronger effect = higher value. For orientation: ATP-based viability assays read luminescence as a measure of living cells.
The nature of assay [5]: 384-well plate pilot, post-Golgi transport modulator project, inhibition of yeast transport mutant growth (AID 636). As to conditions: absorbance 615 nm, about 18 h, stronger effect = higher value.
The nature of assay [6]: growth suppression of yeast trafficking mutant, preliminary HTS, modulators of trafficking downstream of Golgi apparatus project, 1536-format plate, OD 615 nm (AID 637; in the data active = inhibition above about 30%). As to conditions: yeast transport mutant growth, absorbance 615 nm, 18 h; stronger effect = higher value.
Assay [7] in a line: HUVEC growth inhibition – cell-based, human, primary screen (AID 575;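 active = viability at or below 30% in both replicate assays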;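 also: 100% = median of untreated cell wells with 0.1% DMSO on each plate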). As to conditions: HUVEC proliferation, CellTiter-Glo luminescence, 72 h; at 10 µM; stronger effect = lower value. In a few lines:
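Test system: primary human umbilical vein endothelial cells. Quantity: 1250 cells/well. Compound: single 10 µM dose, 0.1% DMSO, from 5x medium stock. Timing: 72 h treatment at 37 °C. Detection: ATP-based CellTiter-Glo luminescent read. Benchmarks: vehicle and MePR control wells. Format: 384-well plates coated with collagen.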

Setting [8] is: H69AR cells + 2 uM doxorubicin, measured here: viability with 2 uM doxorubicin, stronger effect = lower value.
Setting [9] is: H69AR cells, compound alone cytotoxicity.

Each structure is given as a SMILES string. Calls of active or inactive are those of the source. Rule as the data show it, unless noted: active = inhibition above about 31%; inactive = the rest.

Chain of Pantothenate synthetase (Mycobacterium tuberculosis (strain ATCC 25618 / H37Rv)) (P9WIL5 whole entry, looked up): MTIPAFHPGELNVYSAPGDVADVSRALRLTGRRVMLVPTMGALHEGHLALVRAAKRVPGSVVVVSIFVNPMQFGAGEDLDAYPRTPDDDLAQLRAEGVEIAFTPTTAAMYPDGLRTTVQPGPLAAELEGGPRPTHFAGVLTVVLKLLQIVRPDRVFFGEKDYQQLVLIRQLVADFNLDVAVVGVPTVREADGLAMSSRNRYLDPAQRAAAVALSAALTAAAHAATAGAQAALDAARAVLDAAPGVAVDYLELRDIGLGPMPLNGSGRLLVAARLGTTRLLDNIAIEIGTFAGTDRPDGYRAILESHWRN

For `C[C@H]1CCCC(=O)CCCCCc2cc(O)cc(O)c2C(=O)O1`, the inhibition (as a rule, the drop in the measured response relative to a control, in per cent) was 2% (inactive) in assay [1], 0.26% (inactive) in assay [5] and -1.83% (inactive) in assay [6]. Besides, the viability (commonly a read-out of living cells in per cent, often relative to untreated cells) was 107% (inactive) in assay [2], 87.3% (inactive) in assay [3], 110% in assay [4] (setting [8]) and 87.3% in assay [4] (setting [9]). Also, the differential viability (reversal) in assay [4] (H69AR cells + 2 uM doxorubicin) is -23% (inactive).
Consider `c1ccc(Cn2ccnc2)cc1`, for which the values for the inhibition in assay [1], in assay [5] and in assay [6] were 0% (inactive), 0.78% (inactive) and 22% (inactive), respectively. Also, the viability was 127% (inactive) in assay [2]; 84.4% (inactive) in assay [7]; 93.5% (inactive) in assay [3]; 93.7% in assay [4] (setting [8]); 93.5% in assay [4] (setting [9]). Further, in assay [4] (H69AR cells + 2 uM doxorubicin), the differential viability (reversal) is -0.24% (inactive).
For the molecule `O=C(CN1CCN(Cc2cccc(Cl)c2)C1=O)N1CCC2(CC1)OCCO2`, the inhibition in assay [1] is 2% (inactive); in assay [5] it was -3.12% (inactive); in assay [6] it was -2.7% (inactive). Also, the viability in assay [7] is 87.6% (inactive); in assay [3], 89.5% (inactive); in assay [4] (setting [8]) it was 91.7%; in assay [4] (setting [9]), 89.5%. In addition, the differential viability (reversal) in assay [4] (H69AR cells + 2 uM doxorubicin) is -2.12% (inactive).
Regarding `Cc1ccccc1-n1c(O)c(C=NCCN2CCOCC2)c(=O)[nH]c1=O`, the inhibition in assay [1] is 2% (inactive); in assay [5], -5.87% (inactive); in assay [6], -8.41% (inactive). Moreover, the viability in assay [7] was 97.6% (inactive); in assay [3], 92.4% (inactive); in assay [4] (setting [8]) it was 95.5%; in assay [4] (setting [9]), 92.4%. Moreover, in assay [4] (H69AR cells + 2 uM doxorubicin), the differential viability (reversal) is -3.12% (inactive).
With `CN(C)CCc1nc2ccccc2c(=O)n1-c1ccccc1`, the inhibition in assay [1] is 0% (inactive); in assay [5], -2.08% (inactive); in assay [6] it was -4.43% (inactive). The viability was 107% (inactive) in assay [2]; 92.1% (inactive) in assay [7]; 90.6% (inactive) in assay [3]; 91.6% in assay [4] (setting [8]); 90.6% in assay [4] (setting [9]). Further, the differential viability (reversal) in assay [4] (H69AR cells + 2 uM doxorubicin) was -1.03% (inactive).
On to `O=C(CN1C2CCC1CC(O)(c1cccnc1)C2)Nc1ccc2c(c1)OCO2` (stereo unspecified), for which the results for the inhibition in assay [1], in assay [5] and in assay [6] were 11% (inactive), -6.53% (inactive) and 3.44% (inactive), respectively. Further, the viability was 72% (inactive) in assay [2]; 90.2% (inactive) in assay [7]; 91.3% (inactive) in assay [3]; 88.8% in assay [4] (setting [8]); 91.3% in assay [4] (setting [9]). Moreover, the differential viability (reversal) in assay [4] (H69AR cells + 2 uM doxorubicin) is 2.46% (inactive).
